An excerpt weighted towards active compounds, which were near 6.4% of everything screened.
Jurkat viability: cytotoxicity toward Jurkat T cells, primary screen, cytotoxicity control, cell-based, Jurkat E6.1, 60K MLSMR library; inhibition, % at 4 µM; AID 463, 2006; Jurkat E6.1 viability, ATP luminescence, 48 h; hit rate 1.2% among 56,000;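 active = inhibition above the mean inhibition of all tested compounds plus 3 SD, cut at about 28% in these data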
tolC growth inh: growth inhibitors of E. coli tolC mutant, primary screen, strain BW25113 ΔtolC::kan, 384-well | growth inhibition, % at 10 µM (by protocol) | hit rate 2.2% among 65,000 | AID 573, 2007 | OD615;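 active = growth inhibition at or above a cutoff equal to the mean over every tested compound plus 3 SD, cut at about 60% in these data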;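 note: growth measured after 20 h incubation at 37 °C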
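Test system: E. coli BW25113 ΔtolC::kan bacteria | Medium: Kanamycin-containing LB broth (50 µg/mL) | Dosing: One dose of 10 µM final | Times: 20 h incubation with compound, 37 °C | Detection: Optical density read at 615 nm | Read-out basis: Percent growth inhibition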
H69AR growth 86K: proliferation blockers of H69AR lung cancer cells, primary screen, cell-based, human, 86K library | H69AR lung tumor viability, ATP luminescence, 72 h; stronger effect = lower value | viability, % at 10 µM | hit rate 6% among 85,000 | AID 598, 2007;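 active = viability at or below 40%; inactive = viability above 40%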;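 note: multidrug resistant small cell line overexpressing MRP-1 efflux transporter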
E coli WT exp: growth inhibitors of wild-type E. coli, primary screen, strain BW25113, expanded library, OD600 | hit rate 0.15% among 98,000 | AID 710, 2007 | growth inhibition, % at 100 µM | OD600 absorbance;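 active = growth inhibition above about 50% at one test dose, limit read from the data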;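 note: growth measured after 20 h incubation at 37 °C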
HUVEC inhibit: inhibitors of HUVEC proliferation, primary screen, cell-based, 384-well; CellTiter-Glo luminescence, 72 h; stronger effect = lower value; viability, % at 10 µM (by protocol); hit rate 1.1% among 86,000;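 active = viability at or below 30%; inactive = viability above 30%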
Fibroblast inh: antiproliferative effect on LL 47 fibroblasts – human, LL 47 cells, CellTiter-Glo luminescence, primary screen | viability, % at 10 µM | AID 719, 2007 | hit rate 1.1% among 85,000 | LL 47 human lung fibroblast viability, ATP luminescence; stronger effect = lower value;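 active = viability at or below 50% in the single dose screen; inactive = viability above 50%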;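 note: compound exposure lasted 72 h before the ATP readout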
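test system = LL 47 human lung fibroblasts | amount = 1,150 fibroblasts seeded per well | medium = 15% FBS in IMEM | times = overnight cell rest, 72 h compound treatment at 37 °C | measured by = CellTiter-Glo luminescence measuring cellular ATP | read-out = viability percentage against median untreated-cell control | benchmarks = cell-only wells, no compound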
Of the large screens only hits and unclear results are named; the others gave an inactive call.

Cc1ccc(-c2cc(-c3ccccc3)c(C#N)c(N)n2)o1	none
O=C(Nc1ccccc1N1CCOCC1)C1Cc2ccccc2CN1C(=O)c1ccco1 (centres undefined)	none (no result: Jurkat viability, tolC growth inh)
Cc1cccc2c1N(CCCOc1ccc(C(C)(C)C)cc1)C(=O)C2=O	H69AR growth 86K 0.8, HUVEC inhibit 1.6 (no result: Jurkat viability, tolC growth inh)
c1cc2c(cc1C1CCCCC1)c1c3n2CCCNC3CCC1 (centres undefined)	H69AR growth 86K 1.3, HUVEC inhibit 2.7, Fibroblast inh 2.6 (no result: Jurkat viability, tolC growth inh, E coli WT exp)
Nc1ccc(S(=O)(=O)N2CCCc3ccccc32)cc1	none
COc1ccc2nc(Nc3nc(CSc4nnnn4-c4ccccc4)cc(=O)[nH]3)nc(C)c2c1	H69AR growth 86K 1.7, HUVEC inhibit 3.0 (no result: Jurkat viability, tolC growth inh)
Cc1nc2ccccn2c1C(=O)N/N=C/c1cc(C)n(-c2ccc(Cl)cc2)c1C	none (no result: Jurkat viability, tolC growth inh, E coli WT exp)
O=S(=O)(c1ccc(S(=O)(=O)N2CCCC2)cc1)N1CCCCCC1	none
CCOC(=O)N1CCN(C(=O)CSCC(=O)Nc2nc(-c3ccc(OC)cc3)cs2)CC1	none
CCN(CC)CC#CCC1(O)c2ccccc2-c2ccccc21	none (no result: Jurkat viability, tolC growth inh, H69AR growth 86K, HUVEC inhibit, Fibroblast inh)
COc1ccc(CC(=O)N2CCNC2=O)cc1	none
C#CCN1C(=O)C(O)(CC(=O)c2ccc3c(c2)OCCO3)c2ccccc21 (centres undefined)	H69AR growth 86K 35
O=C(Nc1ccccc1)c1cc(N2CCOCC2)nc2ccccc12	none (no result: Jurkat viability)
O=C(COc1ccc(-c2ccccc2)cc1)N1CCN(S(=O)(=O)Cc2ccccc2)CC1	H69AR growth 86K 26 (no result: Jurkat viability, tolC growth inh)
Cc1cc(C)n2nc(C(=O)Nc3ccc4c(c3)OCO4)cc2n1	none (no result: Jurkat viability, tolC growth inh)
N#CC1=C(N)Oc2n[nH]c(-c3cccs3)c2C1c1ccco1 (centres undefined)	none
CCOC(=O)N1CCC(NC(=O)c2cc3cc4cc(OC)ccc4nc3o2)CC1	H69AR growth 86K 38
O=C(Nc1ccccc1Cl)C1CCCN(S(=O)(=O)c2ccc(F)cc2)C1 (centres undefined)	none (no result: Jurkat viability, tolC growth inh)
N#Cc1ccc(-c2ccco2)nc1SCc1ccccc1	H69AR growth 86K 25
c1ccc(-c2nc(N3CCOCC3)c3ccccc3n2)nc1	H69AR growth 86K 26
CCN(CCNC(=O)Nc1ccc(Cl)cc1)c1ccccc1	H69AR growth 86K 7.2
COCc1cc(=O)[nH]c(Nc2nc(C)c3ccccc3n2)n1	H69AR growth 86K 27, Fibroblast inh 48 (no result: Jurkat viability, tolC growth inh)
CC(O)CN=c1cc(-c2ccccc2)oc2ccc(Cl)cc12 (centres undefined)	H69AR growth 86K 29 (no result: Jurkat viability, tolC growth inh)
CCN1CCN(Cc2nc3c(c(=O)[nH]c(=O)n3C)n2Cc2ccccc2Cl)CC1	none (no result: E coli WT exp)
CCC(=O)c1ccc(OCC(O)CN2CCN(S(=O)(=O)N3CCCCC3)CC2)cc1 (centres undefined)	none
O=S(=O)(Nc1ccc(-c2nc3ccccc3o2)cc1)c1ccccc1	tolC growth inh 93
CC1CCCCC1NC(=S)Nc1ccc(SC(F)F)cc1 (centres undefined)	H69AR growth 86K 32, Fibroblast inh 44 (no result: Jurkat viability, tolC growth inh)
Cc1cccnc1Nc1nc(-c2ccccn2)cs1	H69AR growth 86K 0.4, HUVEC inhibit 16.1, Fibroblast inh 3.2 (no result: Jurkat viability, tolC growth inh)
CCOc1ccc(-c2nc(C#N)c(N3CCCCCC3)o2)cc1	tolC growth inh 67.9
O=C1c2ccccc2C(=O)N1CSc1nnnn1-c1ccccc1	none (no result: Jurkat viability)
Cc1c(C(=O)N2CCOCC2)sc2ncnc(N3CCc4ccccc4C3)c12	none
N#C/C(=C1\C(=O)Nc2c(Cl)cc(Cl)cc21)c1nnc2n1CCCCC2	H69AR growth 86K 36 (no result: Jurkat viability, tolC growth inh)
Cc1cc(/C=N/n2cnnc2)c(C)n1-c1ccc(OCc2ccc(F)cc2)cc1	Jurkat viability 45, H69AR growth 86K 19
NC(=S)Nc1cnc2ccccc2c1	none (no result: Jurkat viability, tolC growth inh, H69AR growth 86K, HUVEC inhibit, Fibroblast inh)
O=C(COC(=O)c1ccccn1)Nc1ccc(S(=O)(=O)N2CCOCC2)cc1	none (no result: Jurkat viability, tolC growth inh)
O=C(O)c1ccc(N2C(=O)C3ON(c4ccccc4)C(c4ccccc4F)C3C2=O)cc1 (centres undefined)	none
Cc1ccc(/C=N/n2c(C)nnc2C)cc1	none
CSc1cc(-c2ccccc2)n(Cc2ccccc2Cl)c(=O)c1C#N	H69AR growth 86K 4.8 (no result: Jurkat viability, tolC growth inh)
O=C(Nc1cccc(F)c1)C1CCCN1S(=O)(=O)c1cccc2cccnc12 (centres undefined)	none
Cc1ccccc1OCC(=O)O/N=C(\N)Cc1ccc(Cl)cc1	none (no result: Jurkat viability, tolC growth inh)
CCCCCCc1nc2ccccc2c(=O)n1NC(=O)c1c(O)c2cccc3c2n(c1=O)CC3	H69AR growth 86K 35.9 (no result: Jurkat viability, tolC growth inh, E coli WT exp)
